How the values were obtained:
Human betaherpesvirus 5 [1] = assay: Antiviral activity against human cytomegalovirus AD169 infected in human HEL cells assessed as inhibition of virus-induced cytopathicity after 7 days post infection; type: functional, organism-based; settings: Human betaherpesvirus 5, AD169, HEL, 168 h
In short: (§1)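 Confluent HEL cell cultures in microtiter plates inoculated with 100 PFU CMV. After 2 h adsorption, residual virus removed and cells incubated with varying compound concentrations. Read once cytopathicity was complete in virus controls, usually 7 days post-infection.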

Human alphaherpesvirus 3 [2] = assay: Ratio of compound EC50 to Acyclovir EC50 for Varicella zoster virus YS infected in human HEL cells assessed as inhibition of virus induced cytopathicity after 5 days; type: functional
[3] = Cytotoxicity against human HEL cells assessed as reduction in cell growth after 3 days; type: cell-based
In short: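 HEL cell suspensions seeded into wells holding varying compound concentrations. Grown 3 days at 37 °C in humidified CO2 incubator. Viable cells counted with a Coulter Counter. CC50 = concentration lowering viable cell number by 50%.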

[4] = Cytotoxicity against human HEL cells assessed as microscopically detectable morphological alterations after 3 days; type: cell-based
In short: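 HEL cell cultures exposed to varying compound concentrations. Cells examined microscopically for changes in morphology. MCC = lowest concentration producing a detectable alteration of cell morphology.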

Human alphaherpesvirus 3 [5] = assay: Antiviral activity against thymidine kinase deficient Varicella zoster virus 07/1 infected in human HEL cells assessed as inhibition of virus-induced cytopathicity after 5 days; type: functional, organism-based; settings: Human alphaherpesvirus 3, 07/1, HEL, 120 h
In short: (§2)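 Confluent HEL cell cultures infected with 20 PFU/well VZV; after 2 h adsorption, residual virus removed and serial compound dilutions added. Incubated 5 days at 37 °C, 5% CO2, then fixed and stained. Plaques counted against untreated control.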

Human alphaherpesvirus 3 [6] = assay: Antiviral activity against Varicella zoster virus OKA infected in human HEL cells assessed as inhibition of virus-induced cytopathicity after 5 days; type: functional, organism-based; settings: Human alphaherpesvirus 3, OKA, 120 h; in short: as §2
Human alphaherpesvirus 3 [7] = assay: Antiviral activity against Varicella zoster virus YS infected in human HEL cells assessed as inhibition of virus induced cytopathicity after 5 days; type: functional, organism-based; settings: Human alphaherpesvirus 3, YS, 120 h
In short: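 Confluent HEL cell cultures infected with 20 PFU/well VZV; after 2 h adsorption, residual virus removed and serial compound dilutions added. Incubated 5 days at 37 °C, 5% CO2, then fixed and stained. Plaques counted against untreated control. EC50 = concentration cutting plaque formation by 50%.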

Human alphaherpesvirus 3 [8] = assay: Ratio of compound EC50 to Acyclovir EC50 for Varicella zoster virus OKA infected in human HEL cells assessed as inhibition of virus induced cytopathicity after 5 days; type: functional
Human betaherpesvirus 5 [9] = assay: Antiviral activity against human cytomegalovirus Davis infected in human HEL cells assessed as inhibition of virus-induced cytopathicity after 7 days post infection; type: functional, organism-based; settings: Human betaherpesvirus 5, Davis, 168 h
In short: as §1, with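 “post-infection. EC50 = concentration giving 50% reduction in plaque formation/cytopathicity.” for “post-infection.”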

Human alphaherpesvirus 3 [10] = assay: Ratio of compound EC50 to RA-5021 EC50 for Varicella zoster virus OKA infected in human HEL cells assessed as inhibition of virus induced cytopathicity after 5 days; type: functional
Human alphaherpesvirus 3 [11] = assay: Ratio of compound EC50 to RA-5021 EC50 for Varicella zoster virus YS infected in human HEL cells assessed as inhibition of virus induced cytopathicity after 5 days; type: functional

| Compound | EC50 (Human betaherpesvirus 5 [1]) [µM] | EC50 (Human alphaherpesvirus 3 [5]) [µM] | EC50 (Human alphaherpesvirus 3 [6]) [µM] | EC50 (Human alphaherpesvirus 3 [7]) [µM] | EC50 (Human betaherpesvirus 5 [9]) [µM] | Ratio EC50 (Human alphaherpesvirus 3 [2]) | CC50 at 72 h [3] [µM] | MCC at 72 h [4] [µM] | Ratio EC50 (Human alphaherpesvirus 3 [8]) | Ratio EC50 (Human alphaherpesvirus 3 [10]) | Ratio EC50 (Human alphaherpesvirus 3 [11]) |
| --- | --- | --- | --- | --- | --- | --- | --- | --- | --- | --- | --- |
| Nc1nc(O)c2ncn(CC3(CO)CC3CO)c2n1 (centres undefined) | 100 | 25.8 | 0.13 | 0.3 | 44.7 | 7 | > 100 | > 100 | 14 | – | – |
| O=c1c2ncn(CC3(CO)CC3CO)c2nc2[nH]c(-c3ccccc3)cn12 (centres undefined) | – | – | – | – | – | – | – | – | – | 3 | 2 |
| Nc1nc2c(ncn2COCCO)c(=O)[nH]1 [ACYCLOVIR] | – | – | – | 2 | 45 | – | 782 | – | – | – | – |
| O=c1[nH]c(=O)n([C@H]2C[C@H](O)[C@@H](CO)O2)cc1/C=C/Br [BRIVUDINE] | – | 157 | – | 0.026 | – | – | 432 | > 1200 | – | – | – |
| Nc1ccn(C[C@@H](CO)OCP(=O)(O)O)c(=O)n1 [CIDOFOVIR] | 1.6 | – | – | – | – | – | 54 | ≥ 254 | – | – | – |
| Nc1nc2c(ncn2COC(CO)CO)c(=O)[nH]1 [GANCICLOVIR] | 12.6 | 2.5 | 0.59 | 1.1 | – | – | 221 | > 1580 | – | – | – |

Now from value to compound, other results behind:

| EC50 (Human betaherpesvirus 5 [1]) [µM] | EC50 (Human alphaherpesvirus 3 [5]) [µM] | EC50 (Human alphaherpesvirus 3 [6]) [µM] | EC50 (Human alphaherpesvirus 3 [7]) [µM] | EC50 (Human betaherpesvirus 5 [9]) [µM] | Compound | Ratio EC50 (Human alphaherpesvirus 3 [2]) | CC50 at 72 h [3] [µM] | MCC at 72 h [4] [µM] | Ratio EC50 (Human alphaherpesvirus 3 [8]) | Ratio EC50 (Human alphaherpesvirus 3 [10]) | Ratio EC50 (Human alphaherpesvirus 3 [11]) |
| --- | --- | --- | --- | --- | --- | --- | --- | --- | --- | --- | --- |
| > 100 | 71.5 | 0.32 | 0.38 | 50.2 | O=c1c2ncn(CC3(CO)CC3CO)c2nc2[nH]c(-c3cccs3)cn12 (centres undefined) | – | > 100 | > 100 | – | 2.5 | 1.3 |
| > 100 | > 100 | 8.7 | 10 | 100 | O=c1c2ncn(COCCO)c2nc2[nH]c(-c3ccc(Br)s3)cn12 | – | > 100 | > 100 | – | – | – |
| > 100 | > 100 | 0.93 | 0.87 | 76.5 | O=c1c2ncn(CC3(CO)CC3CO)c2nc2[nH]c(-c3ccc(Br)s3)cn12 (centres undefined) | – | > 100 | > 100 | – | 7 | 2.9 |
| > 100 | > 100 | 16.4 | – | > 100 | O=c1c2ncn(COCCO)c2nc2[nH]c(-c3ccco3)cn12 | – | > 100 | > 100 | – | – | – |
| > 100 | > 100 | 5.8 | 7.9 | 100 | O=c1c2ncn(COCCO)c2nc2[nH]c(-c3cccs3)cn12 | – | > 100 | > 100 | – | – | – |
| > 100 | > 100 | 0.42 | 0.64 | > 100 | O=c1c2ncn(CC3(CO)CC3CO)c2nc2[nH]c(-c3ccco3)cn12 (cis isomer) | – | > 100 | > 100 | – | 3.2 | 2.1 |

Reference: ChEMBL document CHEMBL1153001 (Eur J Med Chem, 2009)
